pKd: −log10 of the molar value. Activity calls are given as the source filed them. No cut-off for these calls is given here.
Experiments:
[1] = test system: Heparin; assay: Inhibition of heparin (unknown origin) assessed as reversal of heparin reduced FXa protease activity by measuring Z-D-LGR-N(Me)ANBA peptide substrate at 1 uM hydrolysis after 30 mins; conditions: Homo sapiens
Method in brief: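 Human antithrombin III (0.02 IU/mL) and factor Xa (0.085 μg/mL) combined with heparin (0.1 IU/mL) and ligand (1 μM), then chromogenic substrate added (485 μM) with 4-nitroaniline as internal standard, shaken at 25 °C. Aliquots acid-quenched and analysed by HPLC at 405 nm; percent hydrolysis taken from normalized cleaved-peptide area, with no-heparin as maximal activity and heparin-only as maximal inhibition.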

[2] = molecular target: Heparin; assay: Binding affinity to heparin (unknown origin) assessed as apparent dissociation constant by SPR assay; parameters: species or system Homo sapiens; conditions: read-out: Kd(app)
Method in brief: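 Heparin-functionalized chip: biotin sensor chip loaded with streptavidin (50 μg/mL), then biotin-heparin (50 μg/mL). Ligands injected at 40 μL/min, 25 °C, in 25 mM Tris pH 7.5; surface regenerated with 10 mM HCl. Three independent runs at three ligand concentrations globally fitted to a 1:1 two-state (conformational change) model to give on/off rates and KDapp.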

[3] = molecular target: Heparin; assay: Binding affinity to heparin (unknown origin) assessed as apparent dissociation constant by ITC assay; parameters: species or system Homo sapiens; conditions: read-out: Kd(app)
[4] = molecular target: Heparin; assay: Binding affinity to heparin (unknown origin) assessed as apparent dissociation constant by fluorescence emission titration method; parameters: species or system Homo sapiens; conditions: read-out: Kd(app)
Method in brief: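 Binder at 10 μM in 1 mM Bis-Tris pH 7.5, excited at 280 nm; heparin stock (18 IU/mL) added in small portions with emission spectrum recorded after each addition. Full spectra globally fitted by nonlinear regression to a binding model of 1:1, 1:2 and 2:1 ligand–heparin disaccharide complexes to estimate equilibrium constants and apparent KD.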

[5] = test system: Heparin; assay: Reversal of heparin mediated anticoagulant activity in mouse blood after 15 mins; conditions: dose 90-250 µM
Method in brief: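 Freshly drawn, untreated mouse blood split into 300 μL aliquots, given heparin (130 μM, per disaccharide repeat unit) plus ligand at various concentrations; after 15 min, clotting judged by inverting the tubes and photographing.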

[6] = test system: Heparin; assay: Reversal of heparin mediated anticoagulant activity in heparinized CD-1 mouse at 2.2 to 4.4 mg/kg, iv after 10 mins by tail transection assay; type: organism-based; conditions: dose 2.2-4.4 mg/kg
Method in brief: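 Eight-week-old male CD-1 mice anaesthetised with xylazine/ketamine, then given iv heparin (100 IU/kg) followed by ligand at 2.2 or 4.4 mg/kg; saline, heparin-only and ligand-only (4.4 mg/kg, n = 3) controls. Tails cut 5 mm from tip 5 min after injection and bled 10 min into 1 mL saline at 37 °C; blood volume from absorbance at 414 nm against a standard curve. ANOVA.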

[7] = test system: A549; assay: Cytotoxicity against human A549 cells assessed as reduction in cell viability at 25 to 50 uM incubated for 1 hr by MTT assay; type: functional, cell-based; conditions: dose 25-50 µM
Method in brief: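 A549 cells grown in DMEM with 10% FCS, 2 mM glutamine and antibiotics at 37 °C, 5% CO2; seeded at 7000 cells/well, exposed to compound in medium 24 h later for 1 h, then MTT (0.5 mg/mL) for 2 h, formazan dissolved in DMSO, absorbance read at 570 nm. Viability as percent of untreated cells; three independent experiments.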

SMILES	inhibition [1]	pKd [2]	other results
Oc1c(CNCCCNCCCCNCCCNCc2ccc3ccccc3c2O)ccc2ccccc12	Active	–	–
N=C(N)NCCC[C@H](N)C(=O)NCCCN1CCN(CCCNC(=O)[C@@H](N)CCCNC(=N)N)CC1 [CIRAPARANTAG]	Active	5.82	–
Oc1ccccc1CNCCCNCCCCNCCCNCc1ccc2c(c1)Cc1ccccc1-2	Active	6.25	pKd [4]: 6.30; Activity [5]: Dose-Dependent Effect; Activity [6]: Active; Activity [7]: inactive
Oc1ccc2ccccc2c1CNCCCNCCCCNCCCNCc1c(O)ccc2ccccc12	Active	6.10	Activity [5]: Dose-Dependent Effect; Activity [6]: Active; Activity [7]: inactive

The next lines start with results.

inhibition [1]	pKd [2]	SMILES	other results
Active	5.73	Oc1ccccc1CNCCCNCCCCNCCCNCc1ccc2ccccc2c1O	–
–	5.72	Oc1ccccc1CNCCCNCCCCNCCCNCc1cccc2ccccc12	pKd [3]: 5.89
–	4.47	COc1ccccc1CNCCCNCCCCNCCCNCc1ccccc1OC	–
–	4.67	Oc1ccccc1CNCCCNCCCCNCCCNCc1ccccc1O	pKd [3]: 4.65
–	5.58	Oc1ccccc1CNCCCNCCCCNCCCNCc1c(O)ccc2ccccc12	–

From ChEMBL document CHEMBL5042551, “Dynamic Combinatorial Optimization of In Vitro and In Vivo Heparin Antidotes” (J Med Chem, 2022)
